Reference: ChEMBL document CHEMBL1137224, “Design, synthesis, and evaluation of 3,4-dihydro-2H-[1,4]diazepino[6,7,1-hi]indol-1-ones as inhibitors of poly(ADP-ribose) polymerase” (J Med Chem, 2004)
pIC50, pKi: −log10 of the molar value.

Experiments:
[1] = target: Poly [ADP-ribose] polymerase 1 (Homo sapiens, UniProt P09874)
A549 [2] = assay: In vitro cytotoxicity against human lung carcinoma A549 cells; assay type: functional, cell-based
Procedure, shortened: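 A549 cells seeded 16–24 h before treatment, then exposed to compound alone for 3 or 5 days. Relative cell number read by MTT (0.2 μg/μL, 4 h, DMSO-solubilized, 540 nm) or SRB (10% TCA fix 1 h at 4 °C, 0.4% SRB 30 min, Tris-solubilized, 515 nm). Cytotoxicity taken as % OD of treated versus mock-treated culture; IC50 reported.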

A549 [3] = assay: In vitro cytotoxicity of compound at 0.4 uM in combination with topotecan against human lung carcinoma A549 cells; assay type: functional, cell-based
Procedure, shortened: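 A549 cells seeded 16–24 h ahead, then exposed to topotecan plus 0.4 μM PARP-1 inhibitor for 3 or 5 days. Cell number read by MTT (540 nm) or SRB (515 nm). Cytotoxicity expressed as % OD relative to mock-treated culture; topotecan IC50 reported in presence of inhibitor.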

A549 [4] = assay: Ratio of cytotoxicity of topotecan to cytotoxicity of compound at 0.4 uM in combination with topotecan; assay type: functional, Homo sapiens

Chain of Poly [ADP-ribose] polymerase 1 (P09874 whole entry): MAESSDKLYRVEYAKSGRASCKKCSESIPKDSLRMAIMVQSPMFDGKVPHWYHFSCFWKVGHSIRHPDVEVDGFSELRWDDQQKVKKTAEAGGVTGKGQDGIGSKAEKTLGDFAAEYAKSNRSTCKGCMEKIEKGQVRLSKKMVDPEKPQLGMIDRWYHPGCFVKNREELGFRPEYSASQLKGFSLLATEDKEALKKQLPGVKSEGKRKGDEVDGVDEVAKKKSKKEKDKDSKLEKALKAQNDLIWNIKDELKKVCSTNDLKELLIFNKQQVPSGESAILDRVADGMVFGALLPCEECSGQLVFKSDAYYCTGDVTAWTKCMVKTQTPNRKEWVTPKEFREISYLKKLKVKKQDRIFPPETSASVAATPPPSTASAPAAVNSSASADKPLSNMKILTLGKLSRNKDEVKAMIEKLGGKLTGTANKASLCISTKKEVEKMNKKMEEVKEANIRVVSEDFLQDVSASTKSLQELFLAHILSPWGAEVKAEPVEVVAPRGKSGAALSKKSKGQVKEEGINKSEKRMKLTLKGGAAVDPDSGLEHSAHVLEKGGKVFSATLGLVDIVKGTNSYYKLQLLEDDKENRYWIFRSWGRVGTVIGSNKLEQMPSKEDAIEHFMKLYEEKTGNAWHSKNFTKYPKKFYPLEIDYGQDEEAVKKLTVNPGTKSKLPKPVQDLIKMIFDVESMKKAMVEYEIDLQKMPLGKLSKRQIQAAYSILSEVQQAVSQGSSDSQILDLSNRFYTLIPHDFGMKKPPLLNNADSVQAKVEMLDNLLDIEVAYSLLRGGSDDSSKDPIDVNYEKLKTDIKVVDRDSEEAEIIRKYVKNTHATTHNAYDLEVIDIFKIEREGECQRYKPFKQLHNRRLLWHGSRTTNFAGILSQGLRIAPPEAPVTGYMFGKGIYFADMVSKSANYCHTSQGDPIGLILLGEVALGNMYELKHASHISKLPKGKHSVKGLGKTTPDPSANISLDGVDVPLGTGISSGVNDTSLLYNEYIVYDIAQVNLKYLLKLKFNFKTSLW

Compound	pKi [1]	pIC50 (A549 [2])	pIC50 (A549 [3])	PF50 (A549 [4])
Cc1nc2c(O)cccc2c(=O)[nH]1	7.28			
Cc1cccc2c1CCNC2=O	7.15			
N=C(NO)C1c2cccc3c2N(CCNC3=O)C1c1ccc(F)cc1 (stereo not given)	7.06			
Cc1c(-c2ccc(F)cc2)n2c3c(cccc13)C(=O)NCC2		5.22	7.66	1.1
O=Cc1cn2c3c(cccc13)C(=O)NCC2	6.75			
CN(C)Cc1cccc(-c2cc3cccc4c3n2CCNC4=O)c1		4.96	7.82	1.6
O=C1NCCn2c(-c3ccc(Cn4cccc4)cc3)cc3cccc1c32	8.17			
O=C1NCCn2cc(/C=N/O)c3cccc1c32		5.10	7.73	1.3
NN/N=C/c1c(-c2ccc(F)cc2)n2c3c(cccc13)C(=O)NCC2	7.24			
CN(C)Cc1ccc(-c2cc3cccc4c3n2CCNC4=O)cc1	8.19	5.15	7.90	1.9
O=C1NCCn2c(-c3ccc(F)cc3)cc3cccc1c32		5.10	7.88	1.8
CNCc1cccc(-c2cc3cccc4c3n2CCNC4=O)c1	8.16			
O=C1NCCn2c(-c3ccc(F)cc3)c(/C=N/O)c3cccc1c32		> 6.10	7.70	1.2
O=C1NCCn2c(-c3ccc(Cl)cc3)cc3cccc1c32		5.52	7.88	1.8
O=C1NCCn2c(-c3cccc(Cn4cccc4)c3)cc3cccc1c32	7.90			
